Calls of active or inactive are those of the source.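 The calls were made as follows, unless noted: active = a full or partial loss of lipid-probe fluorescence in the fish gall bladder, intestine or both, judged by eye; inactive = no fluorescence loss, or compound toxic to the fish.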
Assays:
[1] = inhibitors of TNFa-induced NFkB p65 translocation, primary screen, imaging, HUVEC, MLSMR starter and 10KST1 sets (AID 438;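 active = inhibition above 20% together with a positive visual image hit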;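 also: compound added about 3h40 before a 20 min TNFalpha stimulation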;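 as to inhibition: signal is the nuclear over cytoplasmic p65 intensity ratio per well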); conditions: HUVEC TNFa-induced p65 nuclear translocation; cell count: measured here: nuclei count (cytotoxicity indicator), at 2.08 µM; inhibition: at 2 µM, stronger effect = higher value, 0% TNFa-plus-vehicle, 100% no-TNFa wells
[2] = inhibitors of E-selectin induction by TNFa, primary screen, imaging, HUVEC, immunofluorescence, MLSMR starter and 10KST1 sets (AID 487;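 active = visually confirmed hit in the image check and inhibition above 20%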;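 as to inhibition: signal is fraction of cell area covered by stained E-selectin grains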;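 as to nuclei count: 100% = median nuclei count of all wells on the same plate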); conditions: HUVEC TNFalpha-induced E-selectin immunofluorescence imaging, at 2 µM; inhibition: stronger effect = higher value; nuclei count: measured here: cell number, toxicity
[3] = DUSP6 inhibitors restoring Erk phosphorylation by chemical complementation, primary imaging in DUSP6-transfected HeLa (AID 609;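 active = compounds giving at least 50% inhibition in the cell-based MKP-3 phosphatase rescue imaging test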;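 as to inhibition: phospho-Erk level distribution per well compared with pooled transfected vehicle control wells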); conditions: HeLa MKP-3 transfected, phospho-Erk imaging KS statistic, at 10 µM, cells stimulated with TPA for 15 min
[4] = biological target: Dual specificity protein phosphatase 6 (Homo sapiens) (UniProt Q16828); assay: as above; conditions: HeLa MKP-3 transfected, phospho-Erk imaging KS statistic; at 10 µM; stronger effect = higher value; cells stimulated with TPA for 15 min
[5] = biological target: Voltage-gated potassium channel subunit beta-2 (Rattus norvegicus) (UniProt P62483); assay: KvBeta enzyme negative modulators, primary screen, biochemical, NADPH fluorescence (AID 622;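 active = fluorescence slope higher than the sample average by over 3 SD, cut at about -0.22 in these data, passing the limit was not always enough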;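 also: slope of raw intensity against log time taken from 70 to 1610 s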); conditions: recombinant KvBeta, 4-cyanobenzaldehyde reduction, at 10 µM, stronger effect = higher value
[6] = biological target: Voltage-gated potassium channel subunit beta-2 (Rattus norvegicus) (UniProt P62483); assay: KvBeta positive modulators, primary screen, biochemical, NADPH fluorescence (AID 623;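 active = NADPH fluorescence slope more negative than the mean of all samples by about 3 SD, 99.7% confidence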;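 also: fluorescence intensity change per second fitted from 20 to 320 s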); conditions: Recombinant KvBeta, NADPH fluorescence decrease slope, 10 min; at 10 µM; stronger effect = lower value
[7] = biological target: Alpha-2C adrenergic receptor (Homo sapiens) (UniProt P18825); assay: modulators of alpha2C/GIRK thallium flux, primary screen, cell-based, HEK293 alpha2C/GIRK1/2 (AID 624;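 active = fluorescence slope after compound addition differing from the mean of all screened samples at 99.7% confidence, in either direction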;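 also: slope of fluorescence ratio to pre-addition baseline per second over 15 to 24 s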); conditions: thallium flux BTC fluorescence, at 10 µM, actives lie on both sides
[8] = inhibitors of larval lipid processing in zebrafish, primary screen, whole organism, PED6 fluorescence, gall bladder and intestine (AID 686); conditions: Zebrafish larvae PED6 lipid processing, fluorescence scoring; screened at 20 µM (by protocol);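 also: larvae 5 to 7 days old with five fish per well; signal comes from phospholipase A2 cleavage of quenched PED6 carried via bile; overnight exposure to compound and PED6 before scoring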
How it was run: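 Test system – live zebrafish larvae aged 5-7 days, whole organism · Buffer or medium – E3 fish medium · Reagent – quenched phospholipase substrate PED6, 100 nM final, ingested by larvae · Doses – 20 µM single dose · Incubation – overnight compound and PED6 incubation · Technique – visual fluorescence microscopy scoring of gall bladder, gut · Read-out basis – visual per-well fluorescence inhibition score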

[9] = inhibitors of Chlamydomonas gravitaxis, primary screen, whole organism, Chlamydomonas reinhardtii, WT vs cilia-less mutant, absorbance, 96-well (AID 463189;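 active = inhibition at or above 50% relative to wild type and mutant plate controls; inactive = inhibition below 50%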;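 also: 0% = wild type cc124 cells in DMSO and 100% = ciliumless bld1 mutant cells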); conditions: OD600 absorbance, 2 days, at 10 µM, stronger effect = higher value
[10] = measured here: cell density z-score
[11] = measured here: nuclear c-Myc green intensity z-score
[12] = measured here: nuclear pErk red intensity z-score, stronger effect = higher value

Sequence of Dual specificity protein phosphatase 6 (Homo sapiens) (Q16828 whole entry, looked up): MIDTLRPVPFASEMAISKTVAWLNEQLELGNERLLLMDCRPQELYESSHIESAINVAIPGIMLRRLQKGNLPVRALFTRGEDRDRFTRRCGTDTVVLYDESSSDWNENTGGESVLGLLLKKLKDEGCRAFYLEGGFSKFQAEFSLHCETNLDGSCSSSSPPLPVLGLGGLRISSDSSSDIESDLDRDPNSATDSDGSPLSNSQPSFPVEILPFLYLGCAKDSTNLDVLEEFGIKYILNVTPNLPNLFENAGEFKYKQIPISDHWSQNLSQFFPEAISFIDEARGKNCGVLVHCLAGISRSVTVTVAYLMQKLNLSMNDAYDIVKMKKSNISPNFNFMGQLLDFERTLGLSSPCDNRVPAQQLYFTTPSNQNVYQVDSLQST
Sequence of Voltage-gated potassium channel subunit beta-2 (Rattus norvegicus) (P62483 whole entry, looked up): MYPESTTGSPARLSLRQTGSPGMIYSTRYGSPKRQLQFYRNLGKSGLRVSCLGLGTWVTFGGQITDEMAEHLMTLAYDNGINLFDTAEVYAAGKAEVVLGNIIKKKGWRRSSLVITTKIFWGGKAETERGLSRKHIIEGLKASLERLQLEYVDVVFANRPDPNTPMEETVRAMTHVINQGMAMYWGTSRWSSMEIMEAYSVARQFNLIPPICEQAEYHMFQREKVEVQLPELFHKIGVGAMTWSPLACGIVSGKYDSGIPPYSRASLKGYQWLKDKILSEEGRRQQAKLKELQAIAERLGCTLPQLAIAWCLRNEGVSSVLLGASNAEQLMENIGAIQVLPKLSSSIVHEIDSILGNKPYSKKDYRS
Sequence of Alpha-2C adrenergic receptor (Homo sapiens) (P18825 whole entry, looked up): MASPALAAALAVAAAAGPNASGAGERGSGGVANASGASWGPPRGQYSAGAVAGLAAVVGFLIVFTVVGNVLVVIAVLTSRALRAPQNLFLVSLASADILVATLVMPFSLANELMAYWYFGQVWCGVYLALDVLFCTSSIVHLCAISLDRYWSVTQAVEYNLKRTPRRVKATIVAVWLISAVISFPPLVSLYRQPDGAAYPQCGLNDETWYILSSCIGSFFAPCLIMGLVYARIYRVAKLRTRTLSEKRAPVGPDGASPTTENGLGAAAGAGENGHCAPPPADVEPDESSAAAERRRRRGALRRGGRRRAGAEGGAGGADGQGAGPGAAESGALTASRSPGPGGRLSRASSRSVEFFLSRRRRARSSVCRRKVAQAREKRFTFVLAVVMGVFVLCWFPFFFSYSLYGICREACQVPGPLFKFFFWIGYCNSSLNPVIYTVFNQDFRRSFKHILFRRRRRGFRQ

Row | Compound | cell count [1] | inhibition [1] | inhibition [2] | nuclei count [2] | z-score [3, 10] | z-score [3, 11] | z-score [3, 12] | inhibition [4] | fluorescence slope [5] | NADPH fluorescence slope [6] | slope [7] | outcome [8] | inhibition [9]
1 | CCOC(=O)c1ccc(NC(=O)CCC(CC)C(=O)O)cc1 (configuration not stated) | 402 | -23.7% (inactive) | -228% (inactive) | 167% | 1.04 | -1.56 | -0.382 | 27.7% (inactive) | -0.349 (inactive) | -9.3e-06 (inactive) | 0.00545 (inactive) | inactive | -1.41% (inactive)
2 | O=C(CC(c1ccccc1)c1ccco1)N1CCOCC1 (configuration not stated) | 294 | -28.3% (inactive) | -96.2% (inactive) | 84.1% | -0.599 | 0.143 | -0.229 | 14% (inactive) | -0.429 (inactive) | -4.9e-05 (inactive) | 0.00649 (inactive) | inactive | -5.11% (inactive)
3 | CCOC(=O)CSc1nnc2n(C3CCCCC3)c(=O)c3c4c(sc3n12)CCCC4 | 650 | -11.4% (inactive) | -104% (inactive) | 146% | -1.05 | -0.745 | -0.835 | 1.75% (inactive) | -0.533 (inactive) | -0.0001 (inactive) | 0.00612 (inactive) | inactive | -1.33% (inactive)
4 | COc1cccc(-c2nnc3sc(-c4ccccc4)nn23)c1 | 659 | 1.9% (inactive) | -40.1% (inactive) | 160% | -2.38 | 2.05 | 2 | -15% (inactive) | -0.424 (inactive) | -0.000144 (inactive) | 0.00489 (inactive) | inactive | -5.58% (inactive)
5 | c1csc(Cc2nn3c(-c4ccncc4)nnc3s2)c1 | 669 | -1.9% (inactive) | -17.9% (inactive) | 159% | 0.0409 | 0.511 | -0.101 | -6.06% (inactive) | -0.412 (inactive) | -0.000115 (inactive) | 0.00514 (inactive) | inactive | 8.13% (inactive)
6 | COc1cccc(/C(O)=C2\C(=O)C(=O)N(c3ccccn3)C2c2ccccc2OC)c1 (configuration not stated) | 512 | -5.9% (inactive) | -90.1% (inactive) | 126% | 1.61 | 0.206 | -0.573 | 12.3% (inactive) | -0.54 (inactive) | -2.1e-05 (inactive) | 0.00547 (inactive) | inactive | -14.1% (inactive)
7 | Cc1ccc(C)c(OCc2nnc(NC(=O)c3ccco3)s2)c1 | 656 | -2.1% (inactive) | 37.1% (inactive) | 191% | -0.0885 | 2.13 | -0.0889 | -4.27% (inactive) | -0.389 (inactive) | -5.4e-05 (inactive) | 0.0056 (inactive) | inactive | -2.58% (inactive)
8 | COc1cccc(-c2nn3c(-c4ccco4)nnc3s2)c1 | 611 | -8.6% (inactive) | 16.8% (inactive) | 155% | 0.808 | -0.226 | -0.00224 | 2.92% (inactive) | -0.406 (inactive) | -0.000142 (inactive) | 0.00559 (inactive) | inactive | -2.32% (inactive)
9 | c1ccc(OCc2nn3c(-c4cccnc4)nnc3s2)cc1 | 598 | -6.1% (inactive) | -87.1% (inactive) | 146% | 0.586 | -1.52 | -0.25 | -16.8% (inactive) | -0.423 (inactive) | -5.5e-05 (inactive) | 0.0063 (inactive) | inactive | 22.5% (inactive)
10 | O=C(c1cccc(Cl)c1)N1CCN(C(=O)c2ccccc2F)CC1 | 359 | -17.3% (inactive) | -357% (inactive) | 113% | -0.228 | -0.0273 | -2.04 | 1.75% (inactive) | -0.466 (inactive) | -1.8e-06 (inactive) | 0.00888 (inactive) | inactive | -3.06% (inactive)
11 | Cc1ccc2c(c1)[C@@H]1CN(C)CC[C@@H]1N2S(=O)(=O)c1ccc(F)cc1 | 507 | -8.3% (inactive) | -69% (inactive) | 199% | -0.629 | -0.478 | -0.18 | -8.27% (inactive) | -0.324 (inactive) | -2.1e-06 (inactive) | 0.00411 (inactive) | inactive | 10.5% (inactive)
12 | Cc1ccc(S(=O)(=O)N2CCC(N3CCCCCC3)CC2)cc1 | 449 | -31.4% (inactive) | -231% (inactive) | 163% | 0.833 | -1.65 | 0.596 | 1.04% (inactive) | -0.29 (inactive) | -8.7e-06 (inactive) | 0.0051 (inactive) | inactive | 116% (active)
13 | CC1(C)Cc2nc(NCCCO)c(C#N)cc2CO1 | 503 | -6% (inactive) | 29.1% (inactive) | 94.8% | -0.759 | 0.0263 | -0.295 | -11.9% (inactive) | -0.421 (inactive) | -0.000243 (inactive) | 0.00519 (inactive) | inactive | 5% (inactive)
14 | O=C(O)C(Cc1c[nH]c2ccccc12)NS(=O)(=O)c1cccc2nsnc12 (configuration not stated) | 564 | -1.2% (inactive) | -96.3% (inactive) | 160% | -0.832 | -0.134 | 0.46 | 19.1% (inactive) | -0.487 (inactive) | -5.5e-05 (inactive) | 0.00789 (inactive) | inactive | -3.63% (inactive)
15 | CC(C)c1nc(N2CCOCC2)c(C#N)c2c1CCC2 | 533 | 2.9% (inactive) | -92.4% (inactive) | 140% | 0.739 | -0.974 | -0.00414 | 10.5% (inactive) | -0.511 (inactive) | 3.3e-06 (inactive) | 0.0055 (inactive) | inactive; toxic | -0.955% (inactive)
16 | COc1ccc(-c2cc(-c3ccccc3)n3ncnc3n2)cc1 | 451 | 3.2% (inactive) | -35.1% (inactive) | 162% | 1.29 | 1.44 | -0.816 | -1.12% (inactive) | -0.00896 (inactive) | -5.1e-07 (inactive) | 0.00473 (inactive) | inactive | -19.8% (inactive)
17 | Cc1nc2sc3c(NCc4ccco4)ncnc3c2c2c1COC(C)(C)C2 | 595 | -11% (inactive) | -84.2% (inactive) | 181% | -1.22 | -0.424 | 1.05 | -2.69% (inactive) | -0.373 (inactive) | -3e-05 (inactive) | 0.00585 (inactive) | inactive | 45.7% (inactive)
18 | COCc1[nH]nc2c1C(c1ccccc1OC)C(C#N)=C(N)O2 (configuration not stated) | 633 | -4.1% (inactive) | 27.6% (inactive) | 101% | 0.246 | 0.997 | -0.624 | -7.28% (inactive) | -0.488 (inactive) | -1.1e-05 (inactive) | 0.00544 (inactive) | inactive | 31.9% (inactive)
19 | Cc1ccc(C(=O)CSC2=C(C#N)C(c3ccco3)C3=C(CCCC3=O)N2)cc1 (configuration not stated) | 333 | -7.4% (inactive) | -98.2% (inactive) | 165% | 1.35 | -1.13 | 0.366 | 1.42% (inactive) | -0.449 (inactive) | -0.000148 (inactive) | 0.00654 (inactive) | inactive | 8.93% (inactive)
20 | CCOC(=O)c1ccc(N2CC(O)=C(c3nc4ccccc4c(=O)[nH]3)C2=N)cc1 | 623 | -11.3% (inactive) | 45.3% (inactive) | 186% | -1.54 | 0.558 | 1.53 | -13.3% (inactive) | -0.208 (inactive) | -1.8e-05 (inactive) | 0.00503 (inactive) | inactive | 2.42% (inactive)
21 | CCN(CC)CCCN1C(=O)C(O)=C(C(=O)c2ccc(C)o2)C1c1ccc(C)o1 (configuration not stated) | 581 | -17.5% (inactive) | -104% (inactive) | 153% | 0.106 | 0.341 | 0.337 | -2.47% (inactive) | -0.485 (inactive) | -5.2e-05 (inactive) | 0.00555 (inactive) | inactive | 4.2% (inactive)
22 | CCOC(=O)CSc1nc(N)c(C#N)c(-c2ccc(OC)cc2)c1C#N | 475 | 1.6% (inactive) | -88.5% (inactive) | 127% | 0.441 | 1.58 | 1.28 | 24.7% (inactive) | -0.52 (inactive) | -3.8e-05 (inactive) | 0.00551 (inactive) | inactive | -7.05% (inactive)
23 | Cn1c(=O)c2c(nc(OCc3cccnc3)n2Cc2ccccc2)n(C)c1=O | 599 | 8.2% (inactive) | 3.5% (inactive) | 138% | 1.08 | -0.258 | 0.62 | -2.91% (inactive) | -0.517 (inactive) | -0.000111 (inactive) | 0.00473 (inactive) | inactive | -5.51% (inactive)
24 | CCOc1ccc(-c2nn3c(-c4ccc(OC)cc4)nnc3s2)cc1 | 620 | -14.6% (inactive) | -58.9% (inactive) | 162% | 0.559 | -1.74 | 0.0677 | 2.92% (inactive) | -0.443 (inactive) | -7.7e-05 (inactive) | 0.00846 (inactive) | inactive | 5.79% (inactive)

— PubChem BioAssay
